# Assay results: ChEMBL document CHEMBL3351461, “Discovery of novel, dual mechanism ERK inhibitors by affinity selection screening of an inactive kinase” (J Med Chem, 2014)
# Calls of active or inactive are those of the source. No cut-off for these calls is given here.
# Molecular target: T1, Mitogen-activated protein kinase 1 (Homo sapiens, UniProt P28482)
# Assay: Binding to phosphorylated ERK2 (unknown origin) by temperature dependent fluorescence (TdF) assay
# T1 sequence (P28482 whole entry): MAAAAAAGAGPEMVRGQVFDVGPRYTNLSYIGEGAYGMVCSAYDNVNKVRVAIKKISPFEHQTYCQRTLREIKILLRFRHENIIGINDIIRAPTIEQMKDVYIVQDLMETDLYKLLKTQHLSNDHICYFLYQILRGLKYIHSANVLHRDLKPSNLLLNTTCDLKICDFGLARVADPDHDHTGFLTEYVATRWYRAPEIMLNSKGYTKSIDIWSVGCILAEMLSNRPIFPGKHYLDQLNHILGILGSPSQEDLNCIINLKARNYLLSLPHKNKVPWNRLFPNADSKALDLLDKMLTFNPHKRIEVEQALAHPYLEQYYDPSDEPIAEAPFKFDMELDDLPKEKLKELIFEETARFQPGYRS
row,Kd [nM],Compound
1,870,CC(=O)c1ccc(N2CCN(C(=O)CN3CC[C@H](C(=O)Nc4ccc(O)c(Cl)c4)C3)CC2)cc1

# Molecular target: Mitogen-activated protein kinase 1 (Mus musculus) (UniProt P63085)
# Assay: Inhibition of inactive ERK2 (mouse) coupled with human MEK1 using IMAP peptide substrate after 30 mins by coupled ERK2 assay
# Sequence of Mitogen-activated protein kinase 1 (Mus musculus) (P63085 whole entry, looked up): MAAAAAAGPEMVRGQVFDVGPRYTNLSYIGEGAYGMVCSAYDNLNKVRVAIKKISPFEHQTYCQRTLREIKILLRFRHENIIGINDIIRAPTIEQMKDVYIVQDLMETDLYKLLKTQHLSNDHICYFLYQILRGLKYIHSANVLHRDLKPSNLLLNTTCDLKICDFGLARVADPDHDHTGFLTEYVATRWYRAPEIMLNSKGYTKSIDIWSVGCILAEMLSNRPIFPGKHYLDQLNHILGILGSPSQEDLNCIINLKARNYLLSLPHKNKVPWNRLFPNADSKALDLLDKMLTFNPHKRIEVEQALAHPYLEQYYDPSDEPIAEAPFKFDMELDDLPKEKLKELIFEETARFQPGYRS
row,IC50 [nM],Compound
1,3600,CC(=O)c1ccc(N2CCN(C(=O)CN3CC[C@H](C(=O)Nc4ccc(O)c(Cl)c4)C3)CC2)cc1

# Molecular target: T1, Mitogen-activated protein kinase 1
# Assay: Binding to unphosphorylated ERK2 (unknown origin) by temperature dependent fluorescence (TdF) assay
row,Kd [nM],Compound
1,360,CC(=O)c1ccc(N2CCN(C(=O)CN3CC[C@H](C(=O)Nc4ccc(O)c(Cl)c4)C3)CC2)cc1

# Molecular target: T2, Dual specificity mitogen-activated protein kinase kinase; MEK1/2 (Homo sapiens) (UniProt P36507+Q02750)
# Assay: Binding affinity to phosphorylated MEK (unknown origin) by temperature dependent fluorescence (TdF) assay
# T2 sequence (P36507 whole entry, looked up): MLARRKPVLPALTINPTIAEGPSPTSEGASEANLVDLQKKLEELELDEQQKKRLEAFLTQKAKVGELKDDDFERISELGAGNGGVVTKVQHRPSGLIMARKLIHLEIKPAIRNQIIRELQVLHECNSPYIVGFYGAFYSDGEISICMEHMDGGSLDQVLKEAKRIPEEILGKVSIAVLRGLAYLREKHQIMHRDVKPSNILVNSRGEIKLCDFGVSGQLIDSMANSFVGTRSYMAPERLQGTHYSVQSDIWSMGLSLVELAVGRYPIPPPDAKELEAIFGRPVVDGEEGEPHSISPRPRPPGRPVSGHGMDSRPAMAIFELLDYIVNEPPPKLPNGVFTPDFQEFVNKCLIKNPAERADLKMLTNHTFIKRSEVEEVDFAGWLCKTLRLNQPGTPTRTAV
# T2 sequence (Q02750 whole entry, looked up): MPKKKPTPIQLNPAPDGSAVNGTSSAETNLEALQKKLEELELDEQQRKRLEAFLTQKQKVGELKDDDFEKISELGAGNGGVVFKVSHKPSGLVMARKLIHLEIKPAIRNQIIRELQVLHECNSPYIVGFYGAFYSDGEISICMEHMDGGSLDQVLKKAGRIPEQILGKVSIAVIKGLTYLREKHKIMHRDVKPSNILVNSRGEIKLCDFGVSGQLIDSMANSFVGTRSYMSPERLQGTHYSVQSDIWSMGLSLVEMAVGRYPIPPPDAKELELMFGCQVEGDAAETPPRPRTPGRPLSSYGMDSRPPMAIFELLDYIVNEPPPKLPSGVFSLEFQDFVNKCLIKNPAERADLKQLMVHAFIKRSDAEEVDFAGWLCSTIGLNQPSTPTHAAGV
row,Activity,Compound
1,inactive,CC(=O)c1ccc(N2CCN(C(=O)CN3CC[C@H](C(=O)Nc4ccc(O)c(Cl)c4)C3)CC2)cc1

# Molecular target: T1, Mitogen-activated protein kinase 1
# Assay: Inhibition of activated ERK2 (unknown origin) using IMAP peptide substrate after 30 mins by activated ERK2 assay
# Method in brief: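 IMAP fluorescence-polarization assay. Started with 1 μM substrate peptide (100 nM fluorescein-labelled) and 30 μM ATP. Run 30 min, stopped with IMAP beads, read after 30 min. N = 2.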
row,IC50 [nM],Compound
1,32000,CC(=O)c1ccc(N2CCN(C(=O)CN3CC[C@H](C(=O)Nc4ccc(O)c(Cl)c4)C3)CC2)cc1

# Molecular target: T2, Dual specificity mitogen-activated protein kinase kinase; MEK1/2 (Homo sapiens)
# Assay: Binding affinity to unphosphorylated MEK (unknown origin) by temperature dependent fluorescence (TdF) assay
row,Activity,Compound
1,inactive,CC(=O)c1ccc(N2CCN(C(=O)CN3CC[C@H](C(=O)Nc4ccc(O)c(Cl)c4)C3)CC2)cc1
